Data published in EPA's CvTdb concentration-time database.

How the values were obtained:
human [1] = experiment: concentration in blood after dosing; conditions: dosed: phenacetin, 250 mg, iv, male
How it was run: (§1)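 Concentration-versus-time or amount-versus-time points were compiled from published in vivo toxicokinetic studies and from two structured collections. The studies were found by PubMed searching, classifier screening and manual review. Points were mostly digitised from plot screenshots with WebPlotDigitizer, otherwise copied from tables, and kept in the reported units. Dose, route, subject details and medium were curated by hand from each paper, and sampling and analytical methods follow each source and were often unreported.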

human [2] = experiment: concentration in blood after dosing; conditions: dosed: phenacetin, 250 mg, iv, male; remark: listed apart in the source
How it was run: as §1

human [3] = experiment: concentration in blood after dosing; conditions: dosed: phenacetin, male
How it was run: as §1

human [4] = experiment: concentration in blood after dosing; conditions: dosed: phenacetin, 1 g, oral, male
How it was run: as §1

human [5] = experiment: concentration in blood after dosing; conditions: dosed: phenacetin, 1 g, oral, male; remark: listed apart in the source
How it was run: as §1

human [6] = experiment: concentration in blood after dosing; conditions: 40 min; dosed: phenacetin; 0.25 g; oral; male
How it was run: as §1

rat = experiment: concentration in plasma after dosing; conditions: dosed: phenacetin, oral
dog = experiment: concentration in plasma after dosing; conditions: dosed: phenacetin, 1 mg/kg, iv, duration: 5 min, male, beagle
How it was run: as §1

human [7] = experiment: concentration in blood after dosing; conditions: dosed: phenacetin, 250 mg, iv, male; remark: listed apart in the source
How it was run: as §1

human [8] = experiment: concentration in blood after dosing; conditions: dosed: phenacetin, 250 mg, iv, male; remark: listed apart in the source
How it was run: as §1

human [9] = experiment: concentration in blood after dosing; conditions: dosed: phenacetin, 250 mg, iv, male; remark: listed apart in the source
How it was run: as §1

CCOc1ccc(NC(C)=O)cc1 [phenacetin]
Conditions | concentration in blood [ng/mL] | concentration in plasma [ng/mL]
dog, 0.2422 h | – | 1250
dog, 0.3263 h | – | 884
dog, 0.4969 h | – | 529
dog, 1.165 h | – | 136
dog, 1.67 h | – | 63.4
dog, 2.162 h | – | 32.4
dog, 3.172 h | – | 13.5
human [1], 1 h | 920 | –
human [1], 1.5 h | 820 | –
human [1], 2 h | 590 | –
human [1], 3 h | 330 | –
human [1], 4 h | 150 | –
human [1], 10 min | 3060 | –
human [1], 20 min | 2090 | –
human [1], 40 min | 1180 | –
human [2], 1 h | 640 | –
human [2], 1.5 h | 460 | –
human [2], 2 h | 430 | –
human [2], 3 h | 220 | –
human [2], 10 min | 2610 | –
human [2], 20 min | 1770 | –
human [2], 40 min | 940 | –
human [4], 1 h | 4600 | –
human [4], 1.5 h | 1220 | –
human [4], 2 h | 750 | –
human [4], 3 h | 360 | –
human [4], 4 h | 330 | –
human [4], 5 h | 190 | –
human [4], 20 min | 300 | –
human [4], 40 min | 4510 | –
human [5], 4 h | 2120 | –
human [5], 5 h | 670 | –
human [7], 1 h | 740 | –
human [7], 1.5 h | 310 | –
human [7], 2 h | 190 | –
human [7], 3 h | 80 | –
human [7], 10 min | 2920 | –
human [7], 20 min | 1910 | –
human [7], 40 min | 1090 | –
human [8], 1 h | 1540 | –
human [8], 1.5 h | 1010 | –
human [8], 2 h | 690 | –
human [8], 3 h | 180 | –
human [8], 10 min | 3420 | –
human [8], 20 min | 2620 | –
human [8], 40 min | 1890 | –
human [9], 1 h | 660 | –
human [9], 1.5 h | 500 | –
human [9], 2 h | 210 | –
human [9], 3 h | 80 | –
human [9], 10 min | 1860 | –
human [9], 20 min | 1080 | –
human [9], 40 min | 980 | –

Conditions | concentration in blood [ng/mL] | concentration in plasma [µM]
human [3], 1 h, 0.25 g, oral | 180 | –
human [3], 1 h, 1 g, oral | 2750 | –
human [3], 1 h, 250 mg, iv | 670 | –
human [3], 1.5 h, 1 g, oral | 3360 | –
human [3], 1.5 h, 250 mg, iv | 510 | –
human [3], 2 h, 1 g, oral | 1880 | –
human [3], 2 h, 250 mg, iv | 370 | –
human [3], 3 h, 1 g, oral | 820 | –
human [3], 3 h, 250 mg, iv | 240 | –
human [3], 4 h, 1 g, oral | 530 | –
human [3], 4 h, 250 mg, iv | 130 | –
human [3], 5 h, 1 g, oral | 410 | –
human [3], 10 min, 250 mg, iv | 2670 | –
human [3], 20 min, 0.25 g, oral | 340 | –
human [3], 20 min, 250 mg, iv | 1260 | –
human [3], 40 min, 0.25 g, oral | 310 | –
human [3], 40 min, 250 mg, iv | 910 | –
rat, 0.25 h, 250 mg/kg, Wistar | – | 129
rat, 0.5 h, 250 mg/kg, Wistar | – | 105
rat, 1 h, 250 mg/kg, Wistar | – | 92.6
rat, 2 h, 250 mg/kg, Wistar | – | 11.5
rat, 3 h, 250 mg/kg, Wistar | – | 1.59

Conditions | concentration in blood [ng/mL]
human [6] | 230

rat, male, Sprague Dawley
Conditions | concentration in plasma [ng/mL]
0.1117 h, 360 mg/kg | 14500
0.193 h, 360 mg/kg | 24300
0.249 h, 10 mg/kg | 2910
0.2743 h, 360 mg/kg | 30300
0.5079 h, 360 mg/kg | 28500
0.772 h, 360 mg/kg | 25500
0.9929 h, 10 mg/kg | 193
1.006 h, 360 mg/kg | 23900
1.524 h, 360 mg/kg | 14300
1.985 h, 10 mg/kg | 34.3
2.022 h, 360 mg/kg | 11300
3.99 h, 10 mg/kg | 12.9
4.033 h, 360 mg/kg | 4510
5.995 h, 10 mg/kg | 8.58
7.985 h, 10 mg/kg | 8.58
8.005 h, 360 mg/kg | 913
11.99 h, 360 mg/kg | 171
268 s, 10 mg/kg | 893
